Screening results as filed in PubChem.
SF-1 act – SF-1 (human) activation; Q13285; 65,000 tested, 1.9% active; CHO-K1 Gal4-SF-1 LBD luciferase reporter; % increase over DMSO SF-1-specific signal; activation, % at 10 µM; AID 522;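 active = activation above the mean activation of all tested compounds plus 3 SD, cut at about 50% in these data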
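Test system: CHO-K1 cells with Gal4–hSF-1 LBD chimera plus Gal4-driven luciferase; Input: 4,000 cells/well; Compound: 10 µM only; Times: 20 h compound treatment, 37 °C; Measured by: steady-glow luciferase luminescence, read after 15 min reagent incubation; Measure: percent activation versus DMSO; Control set: DMSO and mock-transfected background; Replicates: one test per compound.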
Ec RNAP inh – inhibitors of Escherichia coli RNA polymerase. P0A8V2. E. coli RNA polymerase, fluorescence transcription assay. inhibition, %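 (tested at 10 µM)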. 62,000 tested, 0.2% active; in the data active = inhibition above about 20%;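 also: 0% = enzyme without compound and 100% = no enzyme blank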
RORA act – activates the human nuclear receptor RORA. P35398. CHO-K1 Gal4-RORA LBD luciferase reporter, luminescence; percent increase over mock-subtracted basal signal. activation, % at 10 µM. 65,000 tested, 1.5% active. AID 560;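 active = activation above the mean of all tested compounds plus 3 SD, cut at about 49% in these data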;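 also: 0% = DMSO-treated RORA cells and 100% = added signal equal to DMSO minus mock-transfected cells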
Target sequence (P35398 whole entry, looked up, the tested form may be a part): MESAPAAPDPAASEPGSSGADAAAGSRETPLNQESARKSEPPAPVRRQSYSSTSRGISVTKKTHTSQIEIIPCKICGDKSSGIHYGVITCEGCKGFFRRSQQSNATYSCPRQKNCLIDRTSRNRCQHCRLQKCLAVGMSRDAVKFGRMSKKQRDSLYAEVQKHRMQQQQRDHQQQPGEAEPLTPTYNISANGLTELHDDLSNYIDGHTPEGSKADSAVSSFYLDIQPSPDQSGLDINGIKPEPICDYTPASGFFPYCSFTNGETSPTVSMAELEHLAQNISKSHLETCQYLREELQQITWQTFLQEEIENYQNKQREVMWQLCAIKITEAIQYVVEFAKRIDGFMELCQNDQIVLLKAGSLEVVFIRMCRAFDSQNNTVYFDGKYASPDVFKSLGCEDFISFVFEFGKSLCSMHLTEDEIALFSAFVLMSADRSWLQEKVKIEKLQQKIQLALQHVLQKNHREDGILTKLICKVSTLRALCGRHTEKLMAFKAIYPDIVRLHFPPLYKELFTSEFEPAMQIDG
TNAP act DEA – human TNAP activation, intermediate phosphate acceptor; purified TNAP, CDP-star luminescence, 100 mM DEA, 30 min; active compounds read high; scale: 0 levamisole-inhibited, 1 vehicle-only enzyme; activation factor at 20 µM; 64,000 tested, under 10 active;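 active = activation factor of at least 2 at 20 µM, relative to controls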
MT1-MMP txn act – MT1-MMP promoter transcription activation; activation factor at 10 µM; HT1080 MT1-MMP promoter luciferase reporter, luminescence, overnight; active compounds read high; 86,000 tested, 0.16% active;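 active = activation factor of at least 2 for MT1-MMP transcription at 10 µM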
* = called active by the depositor; . = not tested or not shown. A selection: hits, their analogues and other compounds. The true share with any hit is near 2.1%.

SMILES | SF-1 act | Ec RNAP inh | RORA act | TNAP act DEA | MT1-MMP txn act
Cn1c(NC(=O)C2CC2)cc(=O)n(C)c1=O | -19.2 | 3.1 | -11.4 | 0.9 | 1.1
O=C(c1cc(-c2cccs2)on1)N1CCOCC1 | 48.2 | -1.5 | 50.9* | 0.9 | 1.3
O=S1(=O)C=C(Sc2nc3cc(Cl)ccc3o2)c2ccccc21 | -70.8 | 39.8* | -75.3 | 1 | 1.2
CN(C)c1ccc(C2=NOC(CN3C(=O)c4ccccc4S3(=O)=O)C2)cc1 (stereo unspecified) | 33.0 | . | 60.1* | 0.9 | 1.8
O=C(Nc1ccc2nc(-c3ccc(Br)o3)[nH]c2c1)c1cccs1 | 6.0 | . | 61.5* | 1 | 1.3
CC1CN(c2ncnc3c2cnn3-c2ccc(Cl)cc2)CC(C)O1 (stereo unspecified) | 74.7* | 9.8 | 67.1* | 1 | 1.5
O=C(/N=C1\NC(=O)C(F)(C(F)(F)F)S1)NC1CCCCC1 (stereo unspecified) | -11.2 | 25.5* | -4.8 | 0.9 | .
CCc1nc2oc3cc(OC)ccc3c(=O)c2c(=O)n1-c1ccccc1 | 7.9 | . | 24.0 | 1 | 1.2
COC(=O)[C@@]1(Cc2ccc(F)cc2)[C@H]2c3cc(C(=O)N(C)C)n(CCN4CCOCC4)c3C[C@H]2CN1C(=O)c1ccccc1 | . | . | . | . | 1.1
COc1ccccc1OCC(=O)Nc1ccc(S(=O)(=O)Nc2nc(C)cc(C)n2)cc1 | -3.4 | 20.7* | 0.8 | 0.8 | 1
CCOc1ccccc1-c1nc(-c2ccc(C)nc2OC)no1 | 57.7* | 0.3 | 36.4 | 0.9 | 1.2
COc1ccc(NC(=O)c2ccco2)c(OC)c1 | 48.4 | 9.0 | 29.5 | 1 | 1.6
Cc1nc(SCC(=O)Nc2c(C)n(C)n(-c3ccccc3)c2=O)[nH]c(=O)c1C | . | . | . | . | 1.2
O=C(CSc1nnc(CNc2ccc(Cl)cc2)o1)Nc1nc2c(s1)CCCC2 | 5.1 | 23.1* | -14.9 | 0.8 | 1.2
CN(C)/C=C1\C(=O)c2ccc(N(C)C)nc2CC1c1ccccc1 (stereo unspecified) | -6.4 | 5.3 | 7.0 | 1 | 0.9
c1ccc2c(c1)Cc1cc(CN3CCOCC3)ccc1-2 | 28.4 | 5.7 | 67.7* | 0.9 | 1.3
Nc1nc(CSCCO)nc(Nc2ccccc2)n1 | . | . | . | . | 1.2
Clc1ccc(-c2cn3c(n2)CCC3)cc1 | 72.5* | . | 21.6 | 0.8 | 1.7
COc1ccc(CNC2CC(=O)N(C)C2=O)cc1 (stereo unspecified) | -4.6 | 2.6 | -9.7 | 0.9 | 1.1
Oc1[nH]c2ccccc2c1C=Nc1ccc2c(c1)OCO2 | 62.5* | 9.2 | 84.2* | 0.8 | 1.4
CCCOc1cccc(NC(=O)c2cc(C)oc2C)c1 | 6.5 | -2.4 | -2.9 | 0.9 | 1.2
O=C(O)c1ccc(Cl)c(S(=O)(=O)NCc2ccco2)c1 | 1.5 | -3.4 | -17.1 | 0.9 | 1.7
COc1cccc(-c2cc(C(=O)N3C(C)CCCC3C)no2)c1 (stereo unspecified) | 36.1 | -8.6 | 66.9* | 1 | .
COc1ccc(-n2nc3cc(C)c(N)c(Br)c3n2)cc1 | 64.2* | 7.5 | 49.7* | 0.8 | 1.5
Clc1ccc(-c2nnc(-c3ccccc3Cl)o2)cc1 | 19.3 | 1.4 | 86.5* | 1.1 | 1.5
SMILES | SF-1 act | Ec RNAP inh | RORA act | TNAP act DEA | MT1-MMP txn act
CN(C)C(=O)c1ccc2c(c1)n(C)c(=O)n2C | . | . | . | . | 1.1
COc1cc(NC(=O)C(C)C)ccc1NC(=O)c1ccco1 | 53.8* | 2.4 | 44.1 | 0.8 | 1.1
CCN(CC)CCCN1C(=O)C(O)=C(C(C)=O)C1c1ccc(OC)cc1OC (stereo unspecified) | -28.1 | -0.3 | 27.0 | 1 | 1.2
CCN(CC)c1ccc(-n2cc3c(=O)n(C)c(=O)n(C)c3c2)cc1 | 55.5* | 6.7 | 6.3 | 0.9 | 1.2
CCOC(=O)N1CCN(c2ccc(C(=O)c3ccccc3)cc2F)CC1 | 35.6 | 2.5 | 57.6* | 0.8 | 1.4
CCCCSc1nsc(NC(C)=O)n1 | 48.9 | 6.4 | 55.6* | 0.9 | 1.1
O=C(CCCN1CCOCC1)c1ccc2c(c1)OCCO2 | 55.7* | 2.0 | 28.8 | 0.9 | 1.5
COc1ccc(CC(=O)NCCN2CCCC2)cc1 | . | . | . | . | 2.4*
O=C(Nc1nc2ccccc2s1)c1ccc(Cl)s1 | 98.4* | 15.8 | 33.9 | 0.9 | 1
CC1(C)CC(=O)C(C=Nc2ccc3c(c2)OCO3)=C(O)C1 | 72.4* | 2.8 | 65.4* | 0.9 | 1.8
Cc1cc(C)c2c(N)c(C(=O)Nc3nccs3)sc2n1 | -20.8 | 5.7 | 45.9 | 1.1 | .
Cn1c(NC(=O)CCC2CCCCC2)cc(=O)n(C)c1=O | 91.6* | 4.4 | 38.1 | 1 | 1.5
CCOc1cc2c(cc1OCC)C(c1cc(OC)c(O)c(OC)c1)NCC2 (stereo unspecified) | 8.7 | 5.7 | -6.0 | 1 | 1.1
COc1ccc(-c2ncc3ccccn23)cc1 | 52.8* | 10.4 | 20.9 | 0.9 | 1.2
CC1(C)CC(=O)C(C=NCc2ccc3c(c2)OCO3)=C(O)C1 | 10.7 | 3.6 | 14.9 | 0.9 | 1.3
Cc1ccc2nc(-c3cccc(NC(=O)c4ccc5c(c4)OCCO5)c3)oc2c1 | 55.2* | -1.0 | 41.6 | 0.9 | 1.4
COC(=O)/C=c1/sc2nc3ccccc3n2c1=O | -3.0 | 7.9 | -11.3 | 1 | 1
COc1ccc(-c2cn3c(C)c(C(=O)NC(C)(C)C)sc3n2)cc1 | 47.9 | -2.0 | 56.0* | 1 | 1.8
CCOC(=O)C1CCN(c2c(NCCN3CCN(c4ccccc4)CC3)c(=O)c2=O)CC1 | 7.0 | 3.9 | -6.5 | 0.9 | 1.1
O=C(O)CCCNS(=O)(=O)c1ccc(NCc2ccccc2)c(C(=O)O)c1 | 2.0 | 4.2 | -22.3 | 0.8 | 1.2
COc1cccc(-c2nn(C)c3sc(C(=O)Nc4ccc5c(c4)OCCO5)cc23)c1 | 80.1* | -2.0 | 56.5* | 0.8 | 1.8
CN(C)c1ccc(Nc2nc(-c3cccnc3)cs2)cc1 | 13.7 | -11.5 | 9.5 | 0.8 | 2*
O=C(NC(Cc1ccc2c(c1)OCO2)C(=O)NC(Cc1ccccc1)C(=O)O)c1ccccc1 (stereo unspecified) | . | . | . | . | 1.3
Cc1ccc2nc(NC(=O)C3CCCN(S(=O)(=O)c4cnc[nH]4)C3)sc2c1 (stereo unspecified) | 25.9 | -4.5 | 54.0* | 0.9 | 1.4
Cc1ccc2c(CC(=O)N3CCc4ccccc43)coc2c1 | 86.6* | 5.6 | 48.0 | 0.9 | 1.4
SMILES | SF-1 act | Ec RNAP inh | RORA act | TNAP act DEA | MT1-MMP txn act
COCCSc1nnc(NC(=O)C(C)(C)C)s1 | . | . | . | . | 1.7
CC1(C)CC(=O)c2cnc(N)nc2C1 | . | . | . | . | 2.4*
COc1ccc(N=CC2=C(O)CC(C)(C)CC2=O)cc1 | 87.2* | 7.1 | 45.1 | 0.9 | 1.3
CCc1nnc(NC(=O)c2ccc(S(=O)(=O)N3CCCCCC3)cc2)s1 | -4.2 | 10.1 | -6.4 | 0.9 | 1
CCN1CCCC1CNC(=O)c1c(O)c2c([nH]c1=O)CCCC2 (stereo unspecified) | -1.0 | 6.9 | 1.7 | 0.9 | 1.2
Cc1occc1-c1nnc(SCC(=O)Nc2nc(C(C)(C)C)cs2)o1 | . | . | . | . | 1.1
